This note sets out measurements from ChEMBL document CHEMBL1158826, “Anti-inflammatory activity of verminoside from Kigelia africana and evaluation of cutaneous irritation in cell cultures and reconstituted human epidermis” (J Nat Prod, 2005).

Molecules are shown by their SMILES. pEC50: −log10 of the molar value. Activity calls are given as the source filed them. The calls are words filed in the database; no cut-off is given here.

Series [1] deals with J774.A1. Briefly: Cytotoxicity against mouse J774A1 macrophages grown in monolayers by MTT assay. The class given is cell-based. Summed up: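 Monolayer J774.A1 cells were exposed to test solutions in PBS, 0.01-1 mM for pure compounds and 1-1000 µg/mL for extract. Viability was read by MTT assay and expressed as % of PBS-treated controls. Experiments were repeated at least three times with three or more observations each. ANOVA with Bonferroni.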

For series [2], the system named is J774.A1. Briefly: Antiinflammatory activity against mouse J774A1 macrophages assessed as inhibition of LPS-induced iNOS expression at 1 mM treated 1 hr before LPS challenge and measured after 24 hrs by Western blot analysis. The class given is functional, cell-based. The procedure, abridged:
(§1)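 J774.A1 cells were given test solutions in PBS (0.01-1 mM) 1 h before and together with LPS (6 × 103 u/mL). After 24 h with LPS, cells were lysed and iNOS protein detected by Western blot with densitometry. Results are % inhibition versus LPS alone, from 3-6 independent experiments in triplicate. One-way ANOVA.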

Series [3] concerns J774.A1. Briefly: Antiinflammatory activity against mouse J774A1 macrophages assessed as inhibition of LPS-induced NO release pretreated for 1 hr before LPS challenge measured after 24 hrs by Griess method. The class given is functional, cell-based. Summed up:
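Nitrite measured in medium by Griess reaction 24 h after LPS (6 × 103 u/mL). J774.A1 cells plated at 1.5 × 106 in P60 plates. Test solutions in PBS (0.01-1 mM) were added 1 h before and again together with LPS. Nitrite was read against a sodium nitrite standard curve in culture medium. Inhibition is given as % versus LPS-only cells. At least 3 independent experiments, 3 replicates each.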

For series [4], the system named is J774.A1. Briefly: Antiinflammatory activity against mouse J774A1 macrophages assessed as inhibition of LPS-induced iNOS expression pretreated for 1 hr before LPS challenge and measured after 24 hrs by Western blot analysis. The class given is functional, cell-based. The procedure, abridged:
as §1

Series [5] in a line: Cytotoxicity against reconstituted human epidermal cells assessed as cell viability after 72 hrs by MTT assay. Type of series: cell-based. Summed up: (§2)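 Epidermis tissues were dosed topically with 50 µL of PBS solutions (extract 1-3%, compound 0.25-1%) in duplicate and kept at 37 °C, 5% CO2 for 24 or 72 h, with medium changed daily. Controls were PBS pH 7.2 and SDS 0.25%. After washing, MTT (0.5 mg/mL) was added for 3 h at 37 °C and OD read at 570 nm. Results are % viability versus PBS-treated epidermis.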

Series [6] is described as follows: Cytotoxicity against reconstituted human epidermal cells assessed as cell viability after 24 hrs by MTT assay. Type of series: cell-based. Summed up:
as §2

The species named for series [7] is Homo sapiens. Briefly: Antiinflammatory activity against reconstituted human epidermis model assessed as inhibition of IL1alpha release after 72 hrs by ELISA relative to control. To be noted: Skin epidermis. Type of series: functional. Summed up:
(§3)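 Reconstituted human epidermis (0.63 cm2, differentiated from normal human keratinocytes) received 50 µL of PBS solutions applied topically. Concentrations were 1, 2, 3% for extract and 0.25, 0.5, 1% for pure compound. Tissues were held at 37 °C, 5% CO2, with daily medium change. Underlying medium was collected at 24 or 72 h and IL-1α (pg/mL) quantified by ELISA. Controls were PBS and SDS 0.25%. Three independent experiments.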

For the next series, the system named is Skin epidermis. Briefly: Effect on morphological changes in reconstituted human epidermis model assessed as induction of tissue degeneration and necrosis after 24 hrs. Type of series: functional. Summed up:
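Reconstituted epidermis was dosed topically with PBS solutions at 1-3% (extract) or 0.25-1% (compound), with PBS and SDS 0.25% as controls. After 24 or 72 h, tissues were fixed in 10% formalin, dehydrated through ethanol and toluene, and paraffin-embedded. Sections of 5 µm were stained with H&E and examined by light microscopy at 200×.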

For series [8], the species on record is Homo sapiens. Briefly: Antiinflammatory activity against reconstituted human epidermis model assessed as inhibition of IL1alpha release after 24 hrs by ELISA relative to control. The class given is functional. To be noted: Skin epidermis. Summed up: as §3

The molecule `C[C@@H]1O[C@@H](O[C@@H]2[C@@H](O)[C@H](OCCc3ccc(O)c(O)c3)O[C@H](CO)[C@H]2OC(=O)/C=C/c2ccc(O)c(O)c2)[C@H](O)[C@H](O)[C@H]1O` [ACETOSIDE] had a pEC50 with J774.A1 [1] of 3.31. Besides, the outcome in the series on J774.A1 [2] was Active.

Take `O=C(/C=C/c1ccc(O)c(O)c1)O[C@@H]1C2C=CO[C@H](O[C@@H]3O[C@H](CO)[C@@H](O)[C@H](O)[C@H]3O)C2[C@]2(CO)O[C@H]12` (some centres undefined) [VERMINOSIDE]: the Activity result in the series with J774.A1 [3] is “Dose-dependent effect”; in the series with J774.A1 [4] it was “Dose-dependent effect”; in [5], “Non-toxic”; in [6] it was “Non-toxic”.

`CCCCCCCCCCCCOS(=O)(=O)[O-].[Na+]`: the results for the Activity in the series listed under Homo sapiens [7] and in the series listed under Homo sapiens [8] were 110 pg/mL and 250 pg/mL, respectively. Moreover, in the series with Skin epidermis, the result was Active.
